Reference: ChEMBL document CHEMBL4834474, “Terphenyl-Based Small-Molecule Inhibitors of Programmed Cell Death-1/Programmed Death-Ligand 1 Protein-Protein Interaction” (J Med Chem, 2021)
The source made the active and inactive calls. No cut-off for these calls is given here.

Assays:
[1] = biological target: T1, Programmed cell death protein 1/Programmed cell death 1 ligand 1 (Homo sapiens) (UniProt Q15116+Q9NZQ7); test: Inhibition of PD-1/PD-L1 interaction in human Jurkat cells cocultured with CHO cells expressing PD-Ll/TCRAct assessed as activation of effector Jurkat cells at 0.01 to 100 uM incubated for 6 hrs by luciferase reporter gene based immune checkpoint blockade cell-based assay; conditions: dose 0.01-100 µM
Procedure, shortened: (§1)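 CHO/TCRAct/PD-L1, CHO/TCRAct or CHO-K1 cells seeded at 10,000/well. Next day overlaid with Jurkat-ECs (20,000/well) plus compound dilutions, DMSO held at 0.1%. Incubated 6 h at 37 °C, 5% CO2; luciferase reagent added for 20 min at room temperature; luminescence read. Fold induction over DMSO-treated cells; mean ± SD, 3–5 experiments; EC50 by Hill fit.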

[2] = system: Jurkat; test: Cytotoxicity against human Jurkat effector cells at 10 uM after 48 hrs; format: cell-based
Procedure, shortened: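 Jurkat-ECs (PD-1, NFAT-RE luciferase) exposed to increasing compound concentrations, DMSO constant at 0.1%. After 48 h, tetrazolium redox dye added for a further 2 h at 37 °C, 5% CO2. Absorbance at 590 nm, 750 nm reference. Survival relative to DMSO controls; mean ± SD of three independent experiments; EC50 from dose–response curve.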

[3] = biological target: T1, Programmed cell death protein 1/Programmed cell death 1 ligand 1 (Homo sapiens); test: Inhibition of PD-1/PD-L1 interaction in human Jurkat cells cocultured with CHO cells expressing TCRAct assessed as activation of effector Jurkat cells incubated for 6 hrs by luciferase reporter gene based immune checkpoint blockade cell-based assay; procedure, shortened: as §1
[4] = biological target: T1, Programmed cell death protein 1/Programmed cell death 1 ligand 1 (Homo sapiens); test: Inhibition of PD-1/PD-L1 interaction in human PBMCs cocultured with CHO cells expressing PD-L1/TCRAct assessed as increase in IL-6 expression at 0.1 to 2.5 uM incubated for 48 hrs by TCA; format: cell-based; conditions: PBMC, dose 0.1-2.5 µM
Procedure, shortened: (§2)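 Culture supernatants taken from 48 h cocultures of PBMCs with CHO/TCRAct/PD-L1 cells (compound 0.1, 0.5, 2.5 μM). IL-2, IL-6, IL-10, IFN-γ, TNFα quantified by cytometric bead array against standard curves. Per donor, normalized to untreated PBMC plus CHO/TCRAct coculture. Mean ± SEM of four donors; one-way ANOVA, Fisher post hoc.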

[5] = biological target: Programmed cell death 1 ligand 1 (Mus musculus) (UniProt Q9EP73); test: Binding affinity to mouse PD-L1 assessed as induction of protein dimerization by 1H NMR method
Sequence of Programmed cell death 1 ligand 1 (Mus musculus) (Q9EP73 whole entry): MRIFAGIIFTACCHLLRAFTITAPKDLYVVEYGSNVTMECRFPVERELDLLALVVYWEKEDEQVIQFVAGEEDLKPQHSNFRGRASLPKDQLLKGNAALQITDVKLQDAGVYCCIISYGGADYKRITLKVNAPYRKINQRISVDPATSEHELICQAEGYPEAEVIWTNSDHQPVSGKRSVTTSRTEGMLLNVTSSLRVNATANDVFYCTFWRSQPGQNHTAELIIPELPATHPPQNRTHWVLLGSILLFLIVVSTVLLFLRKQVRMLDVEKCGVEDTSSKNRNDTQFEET

[6] = biological target: T1, Programmed cell death protein 1/Programmed cell death 1 ligand 1 (Homo sapiens); test: Inhibition of PD-1/PD-L1 interaction in human PBMCs cocultured with CHO cells expressing PD-L1/TCRAct assessed as increase in CD25 expression on CD4+ T cells at 0.1 to 2.5 uM incubated for 48 hrs by flow cytometry; format: cell-based; conditions: PBMC, dose 0.1-2.5 µM
Procedure, shortened: (§3)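 PBMCs isolated by density gradient from healthy donor blood (citrate dextrose anticoagulant). 3 × 10^5 cells added to preseeded CHO/TCRAct/PD-L1 cells with compound at 0.1, 0.5 or 2.5 μM, 0.1% DMSO as control. Cocultured 48 h at 37 °C, 5% CO2. Detached cells stained 20 min at RT for CD4, CD8, CD69, CD25, HLA-DR, PD-1; flow cytometry. Four donors; one-way ANOVA with Fisher post hoc.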

[7] = biological target: T1, Programmed cell death protein 1/Programmed cell death 1 ligand 1 (Homo sapiens); test: Inhibition of PD-1/PD-L1 interaction in human PBMCs cocultured with CHO cells expressing PD-L1/TCRAct assessed as increase in PD-1 receptor expression on CD8+ T cells at 0.1 to 2.5 uM incubated for 48 hrs by flow cytometry; format: cell-based; conditions: PBMC, dose 0.1-2.5 µM; procedure, shortened: as §3
[8] = biological target: T1, Programmed cell death protein 1/Programmed cell death 1 ligand 1 (Homo sapiens); test: Inhibition of PD-1/PD-L1 interaction in human PBMCs cocultured with CHO cells expressing PD-L1/TCRAct assessed as increase in PD-1 receptor expression on CD4+ T cells at 0.1 to 2.5 uM incubated for 48 hrs by flow cytometry; format: cell-based; conditions: PBMC, dose 0.1-2.5 µM; procedure, shortened: as §3
[9] = biological target: T1, Programmed cell death protein 1/Programmed cell death 1 ligand 1 (Homo sapiens); test: Inhibition of PD-1/PD-L1 interaction in human PBMCs cocultured with CHO cells expressing PD-L1/TCRAct assessed as increase in INFgamma expression at 0.1 to 2.5 uM incubated for 48 hrs by TCA; format: cell-based; conditions: PBMC, dose 0.1-2.5 µM; procedure, shortened: as §2
[10] = biological target: T1, Programmed cell death protein 1/Programmed cell death 1 ligand 1 (Homo sapiens); test: Inhibition of PD-1/PD-L1 interaction in human PBMCs cocultured with CHO cells expressing PD-L1/TCRAct assessed as increase in CD25 expression on CD8+ T cells at 0.1 to 2.5 uM incubated for 48 hrs by flow cytometry; format: cell-based; conditions: PBMC, dose 0.1-2.5 µM; procedure, shortened: as §3
[11] = biological target: T1, Programmed cell death protein 1/Programmed cell death 1 ligand 1 (Homo sapiens); test: Inhibition of PD-1/PD-L1 interaction in human PBMCs cocultured with in CHO cells expressing PD-L1/TCRAct assessed as increase in HLA-DR expression on CD8+ T cells at 0.1 to 2.5 uM incubated for 48 hrs by flow cytometry; format: cell-based; conditions: PBMC, dose 0.1-2.5 µM; procedure, shortened: as §3
[12] = biological target: T1, Programmed cell death protein 1/Programmed cell death 1 ligand 1 (Homo sapiens); test: Inhibition of PD-1/PD-L1 interaction in human PBMCs cocultured with CHO cells expressing PD-L1/TCRAct assessed as increase in HLA-DR expression on CD4+ T cells at 0.1 to 2.5 uM incubated for 48 hrs by flow cytometry; format: cell-based; conditions: PBMC, dose 0.1-2.5 µM; procedure, shortened: as §3
[13] = biological target: Programmed cell death 1 ligand 1 (Homo sapiens) (UniProt Q9NZQ7); test: Binding affinity to human PD-L1 assessed as induction of protein dimerization by 1H NMR method
Sequence of Programmed cell death 1 ligand 1 (Homo sapiens) (Q9NZQ7 whole entry): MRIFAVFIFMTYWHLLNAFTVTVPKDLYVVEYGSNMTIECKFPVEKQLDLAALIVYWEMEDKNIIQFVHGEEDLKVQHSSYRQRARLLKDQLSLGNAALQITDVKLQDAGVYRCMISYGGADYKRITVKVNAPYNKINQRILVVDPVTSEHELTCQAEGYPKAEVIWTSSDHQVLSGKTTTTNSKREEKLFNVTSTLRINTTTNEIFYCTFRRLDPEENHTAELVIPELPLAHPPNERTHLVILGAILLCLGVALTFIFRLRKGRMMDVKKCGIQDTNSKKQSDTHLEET

[14] = biological target: T1, Programmed cell death protein 1/Programmed cell death 1 ligand 1 (Homo sapiens); test: Inhibition of PD-1/PD-L1 interaction in human PBMCs cocultured with CHO cells expressing PD-L1/TCRAct assessed as increase in TNFalpha expression at 0.1 to 2.5 uM incubated for 48 hrs by TCA; format: cell-based; conditions: PBMC, dose 0.1-2.5 µM; procedure, shortened: as §2
[15] = biological target: T1, Programmed cell death protein 1/Programmed cell death 1 ligand 1 (Homo sapiens); test: Inhibition of PD-1/PD-L1 interaction in human PBMCs cocultured with CHO cells expressing PD-L1/TCRAct assessed as increase in IL-10 expression at 0.1 to 2.5 uM incubated for 48 hrs by TCA; format: cell-based; conditions: PBMC, dose 0.1-2.5 µM; procedure, shortened: as §2
[16] = biological target: T1, Programmed cell death protein 1/Programmed cell death 1 ligand 1 (Homo sapiens); test: Inhibition of PD-1/PD-L1 interaction in human PBMCs cocultured with CHO cells expressing PD-L1/TCRAct assessed as increase in IL-2 expression at 0.1 to 2.5 uM incubated for 48 hrs by TCA; format: cell-based; conditions: PBMC, dose 0.1-2.5 µM; procedure, shortened: as §2

Row | SMILES | inhibition [1] | Activity [2] | inhibition [3] | Activity [13] | other results
1 | COc1cc(-c2cccc(-c3ccc4c(c3)OCCO4)c2Cl)ccc1CNCCNC(=O)CN | Active | Non-Toxic | inactive |  | 
2 | COc1cc(-c2cccc(-c3ccc4c(c3)OCCO4)c2Cl)ccc1CNC(CO)(CO)CO | Active | Non-Toxic | inactive | Active | inhibition [4]: Active; Activity [5]: inactive; inhibition [6]: Active; inhibition [7]: Active; inhibition [8]: Active; inhibition [9]: Active; inhibition [10]: Active; inhibition [11]: Active; inhibition [12]: Active; inhibition [14]: Active; inhibition [15]: Active; inhibition [16]: Active
3 | COc1cc(-c2cccc(-c3ccc4c(c3)OCCO4)c2Cl)ccc1CNCCNC(C)=O | Active | Non-Toxic | inactive | Active | 
4 | CC(=O)NCCNCc1ccc(-c2cccc(-c3ccc4c(c3)OCCO4)c2Cl)cc1OCC#N |  |  |  | Active | 
5 | COc1cc(-c2cccc(-c3ccc4c(c3)OCCO4)c2Cl)ccc1CNCCNS(C)(=O)=O | Active | Non-Toxic | inactive |  | 
6 | COc1cc(-c2cccc(-c3ccc4c(c3)OCCO4)c2Cl)ccc1CNCCNC(N)=O | Active | Non-Toxic | inactive |  | inhibition [6]: inactive; inhibition [7]: Active; inhibition [8]: Active; inhibition [10]: inactive; inhibition [11]: inactive; inhibition [12]: inactive
7 | COc1cc(-c2cccc(-c3ccc4c(c3)OCCO4)c2Cl)ccc1CNC(CO)CO | Active | Non-Toxic | inactive |  | 
